Experimental data: ChEMBL document CHEMBL1128453, “Peptidyl alpha-ketoheterocyclic inhibitors of human neutrophil elastase. 3. In vitro and in vivo potency of a series of peptidyl alpha-ketobenzoxazoles” (J Med Chem, 1995)

Tests used:
Neutrophil elastase = target: T1, Neutrophil elastase (Homo sapiens, UniProt P08246); assay: Inhibition of human neutrophil elastase-catalyzed hydrolysis of the synthetic substrate MeO-Suc-Ala-Ala-Pro-Val-pNa
T1 sequence (P08246 whole entry): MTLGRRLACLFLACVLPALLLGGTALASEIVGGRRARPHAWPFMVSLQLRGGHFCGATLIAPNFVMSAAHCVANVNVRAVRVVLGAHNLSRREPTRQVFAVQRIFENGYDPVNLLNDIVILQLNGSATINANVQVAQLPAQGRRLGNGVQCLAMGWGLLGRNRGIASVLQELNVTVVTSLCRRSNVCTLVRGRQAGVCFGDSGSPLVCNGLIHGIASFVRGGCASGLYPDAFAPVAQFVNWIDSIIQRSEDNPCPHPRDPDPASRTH

Serine protease 1 = Serine protease 1 (Homo sapiens, UniProt P07477); assay: Binding affinity towards trypsin
Prothrombin = Prothrombin (Homo sapiens, UniProt P00734); assay: Binding affinity towards thrombin
[1] = target: T2, Angiotensin-converting enzyme (Rattus norvegicus, UniProt P47820); assay: Biological activity was measured against Angiotensin I converting enzyme
T2 sequence (P47820 whole entry): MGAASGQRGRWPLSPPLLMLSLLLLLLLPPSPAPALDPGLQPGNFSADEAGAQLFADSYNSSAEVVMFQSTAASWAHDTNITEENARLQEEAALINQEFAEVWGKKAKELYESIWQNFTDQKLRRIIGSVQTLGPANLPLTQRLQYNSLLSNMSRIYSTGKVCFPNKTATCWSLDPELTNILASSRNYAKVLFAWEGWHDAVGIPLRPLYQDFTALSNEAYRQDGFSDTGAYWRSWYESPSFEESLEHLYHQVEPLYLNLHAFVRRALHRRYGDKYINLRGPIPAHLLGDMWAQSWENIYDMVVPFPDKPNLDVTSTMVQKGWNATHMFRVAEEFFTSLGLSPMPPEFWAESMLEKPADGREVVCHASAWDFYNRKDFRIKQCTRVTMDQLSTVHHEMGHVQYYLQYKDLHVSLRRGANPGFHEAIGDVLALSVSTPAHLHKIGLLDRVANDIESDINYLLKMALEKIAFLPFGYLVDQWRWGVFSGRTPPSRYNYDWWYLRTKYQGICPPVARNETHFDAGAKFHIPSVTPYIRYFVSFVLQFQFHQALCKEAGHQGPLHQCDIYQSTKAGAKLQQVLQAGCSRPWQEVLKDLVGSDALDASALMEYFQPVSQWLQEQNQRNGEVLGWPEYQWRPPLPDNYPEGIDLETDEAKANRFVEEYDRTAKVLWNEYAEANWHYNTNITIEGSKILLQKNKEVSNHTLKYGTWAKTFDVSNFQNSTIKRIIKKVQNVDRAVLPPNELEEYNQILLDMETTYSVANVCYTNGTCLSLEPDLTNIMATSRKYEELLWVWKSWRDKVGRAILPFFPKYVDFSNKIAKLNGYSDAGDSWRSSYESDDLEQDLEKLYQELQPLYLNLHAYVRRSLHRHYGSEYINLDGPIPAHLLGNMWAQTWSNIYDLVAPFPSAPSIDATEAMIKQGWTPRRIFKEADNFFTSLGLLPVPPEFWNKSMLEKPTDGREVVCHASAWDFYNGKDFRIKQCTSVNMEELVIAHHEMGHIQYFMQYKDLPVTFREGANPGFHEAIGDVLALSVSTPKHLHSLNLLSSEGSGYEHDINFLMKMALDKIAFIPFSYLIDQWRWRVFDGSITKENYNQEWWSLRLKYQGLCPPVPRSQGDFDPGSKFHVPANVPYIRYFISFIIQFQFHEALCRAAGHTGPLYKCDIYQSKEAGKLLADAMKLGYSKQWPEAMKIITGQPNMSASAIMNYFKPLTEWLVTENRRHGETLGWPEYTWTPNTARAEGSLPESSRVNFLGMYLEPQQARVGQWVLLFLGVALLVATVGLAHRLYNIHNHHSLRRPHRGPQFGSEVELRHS

[2] = Percentage reduction in erythrocytes following elastase challenge/treatment.; type: functional; parameters: concentration or dose not given beside the values
In short: (§1)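 Male Syrian hamsters (90–110 g), anaesthetised with brevital sodium (30 mg/kg ip), received intratracheal HNE (400 μg in 0.01 M PBS). Test agent was given intratracheally, either admixed with the enzyme or predosed (shortest interval 6 h). Dose interval is the longest with significant lesion inhibition. At 24 h, wet lung weight/body weight and lavage red/white cells (Coulter) were measured. Results are % reduction scaled between the HNE and saline controls (p = 0.05).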

Papain = target: T3, Papain (Carica papaya, UniProt P00784); assay: Binding affinity towards papain
T3 sequence (P00784 whole entry): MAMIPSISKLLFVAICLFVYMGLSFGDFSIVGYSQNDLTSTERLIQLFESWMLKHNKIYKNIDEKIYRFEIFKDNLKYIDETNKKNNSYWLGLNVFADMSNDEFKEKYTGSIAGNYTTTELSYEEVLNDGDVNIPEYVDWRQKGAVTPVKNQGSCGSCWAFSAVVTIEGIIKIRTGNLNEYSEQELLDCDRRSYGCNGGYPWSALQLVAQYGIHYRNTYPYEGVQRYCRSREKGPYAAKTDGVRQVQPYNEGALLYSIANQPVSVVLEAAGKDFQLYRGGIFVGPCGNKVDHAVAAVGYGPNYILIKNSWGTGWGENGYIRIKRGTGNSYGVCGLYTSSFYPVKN

[3] = Percent reduction in leukocytes following elastase challenge/treatment.; type: functional; parameters: concentration or dose not given beside the values; in short: as §1
Chymotrypsinogen A = Chymotrypsinogen A (Bos taurus, UniProt P00766); assay: Binding affinity towards chymotrypsin
Cathepsin G = target: T4, Cathepsin G (Homo sapiens, UniProt P08311); assay: Binding affinity towards cathepsin G
T4 sequence (P08311 whole entry): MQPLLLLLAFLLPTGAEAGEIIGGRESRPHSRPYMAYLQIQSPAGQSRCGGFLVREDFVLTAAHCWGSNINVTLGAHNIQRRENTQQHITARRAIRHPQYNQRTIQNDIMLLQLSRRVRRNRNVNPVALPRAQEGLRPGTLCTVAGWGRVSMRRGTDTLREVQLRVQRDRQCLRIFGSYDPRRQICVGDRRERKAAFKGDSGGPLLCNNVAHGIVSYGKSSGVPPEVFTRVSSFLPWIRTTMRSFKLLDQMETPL

[4] = target: T5, Neutrophil elastase (Homo sapiens) (UniProt P08246); settings: Lung
T5 sequence (whole entry): T1 sequence (P08246 whole entry)

Chain of Serine protease 1 (P07477 whole entry): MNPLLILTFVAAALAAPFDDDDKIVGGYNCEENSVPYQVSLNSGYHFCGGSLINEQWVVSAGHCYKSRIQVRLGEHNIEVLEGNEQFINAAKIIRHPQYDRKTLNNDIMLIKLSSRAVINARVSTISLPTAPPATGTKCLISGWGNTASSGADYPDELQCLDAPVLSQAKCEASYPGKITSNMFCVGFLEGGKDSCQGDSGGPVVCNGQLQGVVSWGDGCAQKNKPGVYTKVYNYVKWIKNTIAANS

For `CC(C)[C@H](NC(=O)[C@@H]1CCCN1C(=O)[C@@H](NC(=O)c1ccc(C(=O)NS(=O)(=O)c2ccc(Cl)cc2)cc1)C(C)C)C(=O)c1nc2cc(C(N)=O)ccc2o1`, which Ki (Neutrophil elastase) is on record?
The Ki was 0.0002 µM.

And the Ki (Serine protease 1)?
Its Ki is greater than 50 µM.

What about the Ki (Prothrombin) of the same compound?
Its Ki is greater than 50 µM.

What about the Ki [1] of the same compound?
The Ki was greater than 200 µM.

What about the Reduction [2] of the same compound?
The Reduction was 64%.

What about the Ki (Papain) of the same compound?
Its Ki is greater than 200 µM.

And the Reduction [3]?
Its Reduction is 53%.

What about the Ki (Chymotrypsinogen A) of the same compound?
Its Ki is 92 µM.

What about the Ki (Cathepsin G) of the same compound?
The Ki was greater than 2000 µM.

And the Lw/Bw [4]?
Its Lw/Bw is 54.
